HTR1E agonist: agonists of human 5-HT1E serotonin receptor; CHO 5-HT1E Ga15 NFAT-bla reporter, FRET; 0% DMSO wells, 100% control agonist wells; activation, % at 6 µM; 0.69% of 65,000 active; AID 574;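 active means activation above a set limit, the screen-wide mean activation plus 3 SD, cut at about 8.5% in these data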;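 further: 100% = positive control agonist at 1 µM giving full maximal response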
Target sequence (P28566 whole entry, looked up): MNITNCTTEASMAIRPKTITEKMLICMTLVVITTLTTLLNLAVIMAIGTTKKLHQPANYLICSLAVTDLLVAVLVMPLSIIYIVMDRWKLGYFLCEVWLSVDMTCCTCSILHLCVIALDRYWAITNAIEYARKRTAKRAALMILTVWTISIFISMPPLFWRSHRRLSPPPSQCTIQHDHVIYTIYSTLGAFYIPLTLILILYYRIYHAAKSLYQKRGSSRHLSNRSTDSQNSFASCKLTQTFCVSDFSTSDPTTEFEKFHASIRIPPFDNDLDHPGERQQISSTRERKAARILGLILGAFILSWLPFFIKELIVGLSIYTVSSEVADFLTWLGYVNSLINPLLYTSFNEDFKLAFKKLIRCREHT
Jurkat tox 60K: reduces viability or proliferation of Jurkat cells; AID 463; Jurkat E6.1 viability, ATP luminescence, 48 h; inhibition, % at 4 µM; 1.2% of 56,000 active;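 active means inhibition above the mean inhibition of all tested compounds plus 3 SD, cut at about 28% in these data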
5-HT1A blocker: antagonists of human 5-HT1a serotonin receptor. P08908. CHO 5-HT1a Ga15 NFAT-bla reporter, antagonist mode. inhibition, % at 10 µM. 0.68% of 62,000 active. AID 612;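 active means inhibition above the mean of all tested compounds plus 3 SD, cut at about 43% in these data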;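 further: receptor stimulated by 5-CT agonist at 100 nM near EC80; beta-lactamase reporter measured by ratiometric fluorescence of a cleavable substrate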
HTR1E antagonist: blocks the human 5-HT1E serotonin receptor; AID 571; inhibition, % at 6 µM; 0.99% of 65,000 active; CHO 5-HT1E Ga15 NFAT-bla reporter, FRET, antagonist;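 active means inhibition above a set limit, the mean inhibition across every tested compound plus 3 SD, cut at about 29% in these data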;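 further: signal is the 460 over 535 nm emission ratio of beta-lactamase substrate; 0% = agonist plus DMSO wells and 100% = wells without agonist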
HEK293 NFkB inh: lowers PMA/ionomycin-induced NF-kB signal in HEK293 cells; HEK-293 NF-kB luciferase reporter, luminescence; 0.21% of 62,000 active; inhibition, % at 3 µM;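 active means inhibition above the mean of all tested compounds plus 3 SD, cut at about 40% in these data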;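 further: 0% = stimulated DMSO wells and 100% = 10 µM reference inhibitor 5653914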
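Signal: luciferase luminescence; Material: HEK-293 cells with stable firefly luciferase reporter driven by four HIV NF-kB elements; Probe or stimulus: PMA with ionomycin; Replication: tested once; Times: 1 h compound pretreatment, then 16 h stimulation at 37 °C, 5% CO2; Benchmarks: DMSO and 10 µM reference inhibitor; Evaluation: per-plate % inhibition versus controls.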
5HT1a ag: activates the human 5-HT1a serotonin receptor | P08908 | activation, % at 10 µM | 0.56% of 65,000 active | CHO 5-HT1a Ga15 NFAT-bla reporter, FRET ratio; 0% basal, 100% maximal reference agonist;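 active means activation above the screen-wide mean activation plus 3 SD, cut at about 19% in these data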;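 further: 0% = DMSO wells and 100% = 5-CT at EC100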
Starred values were filed as active, the others as inactive; . = no result given. Most compounds without a hit are left out; they make up all but 3.3% or so of the library.

SMILES	HTR1E agonist	Jurkat tox 60K	5-HT1A blocker	HTR1E antagonist	HEK293 NFkB inh	5HT1a ag
Cn1nc(CC(=O)Nc2ccc(N3CCN(C(=O)OC(C)(C)C)CC3)cc2)c2ccccc2c1=O	0	99*	8	3	45*	1
COc1cccc(C(=O)CSc2nnc(COc3cccc4cccnc34)o2)c1	-2	15	6	12	9	46*
CCOC(=O)c1[nH]c(C)c(C(=O)N2CCc3ccccc32)c1C	-1	97*	51*	77*	21	-3
CN(C)Cc1cc(CCNC(=O)c2ccc(Cl)cc2)ccc1O	14*	12	27	7	14	-3
CC(C)n1c(=NC(=O)c2ccco2)c(C#N)cc2c(=O)n3ccccc3cc21	9.2*	0	-6	4	20	29*
COCCn1c(COc2cccc(OC)c2)nnc1SCC(=O)N1CCOCC1	19*	6	4	1	16	1
COc1ccc(OC)c(C(C)NC(=O)c2ccco2)c1 (centres undefined)	0	40*	0	8	10	0
CC(=O)c1sc(NC(=O)C2(F)C(F)(F)C(F)(F)C(F)(F)C(F)(F)C2(F)F)nc1C	1	90*	65*	25	90*	1
CC(C)c1nc2oc3c(NCc4cccnc4)ncnc3c2c2c1CCC2	-1	4	-11	30*	16	1
O=C(O)COc1ccc(-c2nnn(CC(=O)O)n2)cc1	1	-6	-7	-3	13	0
COc1ccc(C2=NOC(C(=O)NCc3ccccc3)C2)cc1 (centres undefined)	0	45*	30	39*	23	-3
O=C(O)c1cc(Cl)c2ccccc2c1O	0	9	1	10	7	2
Cn1c(SC2=CS(=O)(=O)c3ccccc32)nc2ccccc21	1	73*	74*	50*	6	0
N#Cc1c(N)n(C2CCCCC2)c2nc3ccccc3nc12	7	5	-14	27	4	25*
Cc1nc2c(c(=O)n1CC1CCCO1)c1nc3ccccc3nc1n2Cc1ccc2c(c1)OCO2 (centres undefined)	0	.	.	21	.	3
COc1ccc(CC(C(=O)Nc2cccc(F)c2)c2nn[nH]n2)c(OC)c1 (centres undefined)	-1	3	7	1	13	-1
CS(=O)(=O)N(CC(=O)NCc1ccc2c(c1)OCO2)Cc1ccccc1	-1	-4	9	12	11	0
O=C(c1c(Cl)nc2sccn12)N1CCN(c2cccc(Cl)c2)CC1	-1	.	24	42*	39	-3
COc1ccc(C2=Nn3c(nnc3-c3ccc(OC)cc3)SC2)cc1	0	93*	43*	79*	25	-1
Cc1ccc(NS(=O)(=O)c2cc(C(=O)N3CCOCC3)ccc2C)cc1	0	2	11	4	6	1
CCN1CCN(c2ncnc3c2oc2nc(C(C)C)c4c(c23)CCC4)CC1	2	9	-19	-6	3	-1
Cc1cc(C)nc(NCCCc2ccccc2)n1	0	-4	4	-8	18	0
CCCCOc1ccc(N2C(=O)CC(N(O)c3ccccc3)C2=O)cc1 (centres undefined)	1	9	9	34*	6	0
COc1ccc(C2N(c3cc(Cl)ccc3OC)C(=O)C3CCCN32)cc1OC (centres undefined)	1	-14	13	2	12	-2
COC(=O)c1ccc(NC(=O)c2ccc(N(C)S(C)(=O)=O)cc2)cc1	0	31*	4	3	26	-2
SMILES	HTR1E agonist	Jurkat tox 60K	5-HT1A blocker	HTR1E antagonist	HEK293 NFkB inh	5HT1a ag
O=C(Nc1ccc(N2CCN(C(=O)c3ccco3)CC2)c(Cl)c1)c1cc2ccccc2o1	3	12	27	38*	9	4
Clc1ccc(-c2nnc3sc(-c4ccc(Br)o4)nn23)c(Cl)c1	1	-5	-17	1	8	-1
O=C(CSc1ncnc2c1oc1ccccc12)NCc1ccc(F)cc1	0	-4	8	-3	7	0
CCc1nnc(NC(=O)CSc2nnc(-c3ccccc3O)n2-c2ccc(C)cc2C)s1	2	80*	37	13	16	1
O=C(CSc1ncccc1-c1nc2ccccc2[nH]1)N1CCN(c2ccccc2F)CC1	8.7*	4	18	6	23	3
Cc1cc(NC(=O)c2cccc(S(=O)(=O)N3CCCCCC3)c2)n(-c2ccccn2)n1	-1	8	4	-5	13	-1
CSc1ccc(Cl)c(C(=O)NCc2ccco2)c1	-1	2	6	32*	14	-4
O=C(Cn1nc(Cc2cccnc2)c2ccccc2c1=O)N1CCN(C(=O)c2ccco2)CC1	0	0	-6	2	14	-6
COc1ccc(OC)c(NS(=O)(=O)c2cccs2)c1	0	17	5	3	15	-5
Brc1c(OCCOCCn2cncn2)ccc2ccccc12	0	3	-5	4	1	-2
O=C(NCc1ccc2c(c1)OCO2)C1CCN(Cc2cnn(-c3ccccc3)c2-n2cccc2)CC1	12*	.	-4	0	18	0
COc1ccc(CCNC(=O)c2ccncc2)cc1OC	0	4	7	5	4	2
COc1cccc2cc(C(=O)N3CCc4ccccc43)c(=O)oc12	-1	1	-12	-8	-5	-4
COc1ccc(CC(NC(C)=O)C(=O)NC2CCN(c3nc(C)cc(C)c3C#N)CC2)c(OC)c1 (centres undefined)	0	2	7	-6	3	-1
Cc1ccc(C2/C(=C(\O)c3c(C)nc4ccccn34)C(=O)C(=O)N2CCCN2CCOCC2)o1 (centres undefined)	0	-9	17	9	8	1
COC(=O)c1ccc(NC(=O)CSc2nnc(CNc3ccc(F)cc3)n2C)cc1	1	-2	-2	0	2	0
CCCN(CCC)S(=O)(=O)c1ccc(C(=O)Nc2nnc(-c3cc(OC)cc(OC)c3)o2)cc1	0	6	3	-8	8	-1
CC1CCCC(NC(=O)c2ccc3c(=O)n(CC4CCCO4)c(=O)[nH]c3c2)C1C (centres undefined)	0	8	-9	-8	14	54*
COc1ccc(C2=Nn3c(nnc3-c3ccccc3OC)SC2)cc1OC	2	99*	75*	87*	47*	-1
CC1CN(S(=O)(=O)c2ccc(NC(=O)c3cc(-c4ccccc4O)n[nH]3)cc2)CC(C)O1 (centres undefined)	0	54*	-21	-9	3	2
CC1(C)COCN1S(=O)(=O)c1ccc(C(=O)Nc2nnc(-c3ccc(Cl)s3)o2)cc1	1	17	3	8	39	1
CCOc1ccccc1CN(CCc1ccc2c(c1)OCO2)Cc1ccccn1	-1	-6	48*	2	-2	1
